Results taken from ChEMBL document CHEMBL1649124, “Genetic variability among ampC genes from acinetobacter genomic species 3” (Antimicrob Agents Chemother, 2009).
Converted amounts (≈) assume the structure as drawn.

Columns and labels:
Acinetobacter pittii [1] = assay: Antibacterial activity against Acinetobacter genomosp. 3 isolate 14 by Etest method; type: functional
Outline: (§1)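 MICs for AG3 clinical isolates were read by Etest following the manufacturer's instructions. Isolates were stored at –80°C in 10% Brucella glycerol broth before testing.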

Acinetobacter pittii [2] = assay: Antibacterial activity against Acinetobacter genomosp. 3 isolate 109 by Etest method; type: functional; outline: as §1
Escherichia coli [3] = assay: Antibacterial activity against Escherichia coli DH5alpha carrying ampC gene of Acinetobacter genomosp. 3 isolate 109 by Etest method; type: functional
Outline: (§2)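 E. coli DH5α expressing the AG3 isolate ampC gene, PCR-amplified (high-fidelity system, 28 cycles) and cloned into BamHI/HindIII sites of pBGS18 (kanamycin marker) under the CTX-M-14 β-lactamase promoter. Grown at 37°C in LB, with kanamycin 50 µg/ml when needed. β-Lactam MICs determined by Etest per the manufacturer's instructions.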

Acinetobacter pittii [4] = assay: Antibacterial activity against Acinetobacter genomosp. 3 isolate 195 by Etest method; type: functional; outline: as §1
Acinetobacter pittii [5] = assay: Antibacterial activity against Acinetobacter genomosp. 3 isolate 21 by Etest method; type: functional; outline: as §1
Escherichia coli [6] = assay: Antibacterial activity against Escherichia coli DH5alpha by Etest method; type: functional
Outline: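 E. coli DH5α host strain, grown at 37°C in LB medium. MICs of β-lactams determined by Etest following the manufacturer's instructions.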

Acinetobacter pittii [7] = assay: Antibacterial activity against Acinetobacter genomosp. 3 isolate 67 by Etest method; type: functional; outline: as §1
Acinetobacter pittii [8] = assay: Antibacterial activity against Acinetobacter genomosp. 3 isolate 65 by Etest method; type: functional; outline: as §1
Escherichia coli [9] = assay: Antibacterial activity against Escherichia coli DH5alpha carrying ampC gene of Acinetobacter genomosp. 3 isolate 195 by Etest method; type: functional; outline: as §2
Acinetobacter pittii [10] = assay: Antibacterial activity against Acinetobacter genomosp. 3 isolate 90 by Etest method; type: functional; outline: as §1
Escherichia coli [11] = assay: Antibacterial activity against Escherichia coli DH5alpha carrying ampC gene of Acinetobacter genomosp. 3 isolate 56 by Etest method; type: functional; outline: as §2
Escherichia coli [12] = assay: Antibacterial activity against Escherichia coli DH5alpha carrying ampC gene of Acinetobacter genomosp. 3 isolate 69 by Etest method; type: functional; outline: as §2
Acinetobacter pittii [13] = assay: Antibacterial activity against Acinetobacter genomosp. 3 isolate 128 by Etest method; type: functional; outline: as §1
Escherichia coli [14] = assay: Antibacterial activity against Escherichia coli DH5alpha carrying ampC gene of Acinetobacter genomosp. 3 isolate 65 by Etest method; type: functional; outline: as §2
Acinetobacter pittii [15] = assay: Antibacterial activity against Acinetobacter genomosp. 3 isolate 52 by Etest method; type: functional; outline: as §1
Escherichia coli [16] = assay: Antibacterial activity against Escherichia coli DH5alpha carrying ampC gene of Acinetobacter genomosp. 3 isolate 103 by Etest method; type: functional; outline: as §2
Acinetobacter pittii [17] = assay: Antibacterial activity against Acinetobacter genomosp. 3 isolate 243 by Etest method; type: functional; outline: as §1
Acinetobacter pittii [18] = assay: Antibacterial activity against Acinetobacter genomosp. 3 isolate 20 by Etest method; type: functional; outline: as §1
Acinetobacter pittii [19] = assay: Antibacterial activity against Acinetobacter genomosp. 3 isolate 69 by Etest method; type: functional; outline: as §1
Acinetobacter pittii [20] = assay: Antibacterial activity against Acinetobacter genomosp. 3 isolate 103 by Etest method; type: functional; outline: as §1
Escherichia coli [21] = assay: Antibacterial activity against Escherichia coli DH5alpha carrying ampC gene of Acinetobacter genomosp. 3 isolate 20 by Etest method; type: functional; outline: as §2
Acinetobacter pittii [22] = assay: Antibacterial activity against Acinetobacter genomosp. 3 isolate 56 by Etest method; type: functional; outline: as §1
Escherichia coli [23] = assay: Antibacterial activity against Escherichia coli DH5alpha carrying ampC gene of Acinetobacter genomosp. 3 isolate 14 by Etest method; type: functional; outline: as §2
Acinetobacter pittii [24] = assay: Antibacterial activity against Acinetobacter genomosp. 3 isolate 60 by Etest method; type: functional; outline: as §1
[25] = tested on: CO/N=C(\C(=O)N[C@@H]1C(=O)N2C(C(=O)O)=C(COC(N)=O)CS[C@H]12)c1ccco1; assay: (§3) Activity of Acinetobacter genomosp. 3 isolate 65 ADC-14; conditions: Acinetobacter pittii
Outline: (§4)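 AmpC genes from AG3 clinical isolates were cloned into pGEX-6P-1 and expressed as GST fusions. The mature enzyme was purified free of GST, giving a 43 kDa SDS-PAGE band of 95% purity. Kinetics were read spectrophotometrically at 25°C in PBS with 20 mg/liter BSA, three repeats. For poor substrates, Km was taken as Ki in competitive assays with Centa as reporter substrate. Vmax came from the Michaelis-Menten equation at six times Km antibiotic.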

[26] = tested on: CO/N=C(\C(=O)N[C@@H]1C(=O)N2C(C(=O)O)=C(COC(C)=O)CS[C@H]12)c1csc(N)n1; assay: as §3; conditions: Acinetobacter pittii; outline: as §4
[27] = tested on: CC(=O)OCC1=C(C(=O)O)N2C(=O)[C@@H](NC(=O)Cc3cccs3)[C@H]2SC1; assay: as §3; conditions: Acinetobacter pittii; outline: as §4
[28] = tested on: CC(C)(O/N=C(\C(=O)N[C@@H]1C(=O)N2C(C(=O)[O-])=C(C[n+]3ccccc3)CS[C@H]12)c1csc(N)n1)C(=O)O; assay: as §3; conditions: Acinetobacter pittii; outline: as §4
[29] = tested on: CO[C@@]1(NC(=O)Cc2cccs2)C(=O)N2C(C(=O)O)=C(COC(N)=O)CS[C@@H]21; assay: as §3; conditions: Acinetobacter pittii; outline: as §4
[30] = tested on: C[C@H]1[C@H](NC(=O)/C(=N\OC(C)(C)C(=O)O)c2csc(N)n2)C(=O)N1S(=O)(=O)O; assay: as §3; conditions: Acinetobacter pittii; outline: as §4
[31] = tested on: CO/N=C(\C(=O)N[C@@H]1C(=O)N2C(C(=O)O)=C(COC(N)=O)CS[C@H]12)c1ccco1; assay: (§5) Ratio of Kcat to Km for Acinetobacter genomosp. 3 isolate 65 ADC-14; conditions: Acinetobacter pittii; outline: as §4
[32] = tested on: CO/N=C(\C(=O)N[C@@H]1C(=O)N2C(C(=O)O)=C(COC(C)=O)CS[C@H]12)c1csc(N)n1; assay: as §5; conditions: Acinetobacter pittii; outline: as §4
[33] = tested on: CC(=O)OCC1=C(C(=O)O)N2C(=O)[C@@H](NC(=O)Cc3cccs3)[C@H]2SC1; assay: as §5; conditions: Acinetobacter pittii; outline: as §4
[34] = tested on: CC(C)(O/N=C(\C(=O)N[C@@H]1C(=O)N2C(C(=O)[O-])=C(C[n+]3ccccc3)CS[C@H]12)c1csc(N)n1)C(=O)O; assay: as §5; conditions: Acinetobacter pittii; outline: as §4
[35] = tested on: CO[C@@]1(NC(=O)Cc2cccs2)C(=O)N2C(C(=O)O)=C(COC(N)=O)CS[C@@H]21; assay: as §5; conditions: Acinetobacter pittii; outline: as §4

Compound | MIC (Acinetobacter pittii [1]) [µg/mL] | MIC (Acinetobacter pittii [2]) [µg/mL] | MIC (Escherichia coli [3]) [µg/mL] | MIC (Acinetobacter pittii [4]) [µg/mL] | MIC (Acinetobacter pittii [5]) [µg/mL] | MIC (Escherichia coli [6]) [µg/mL] | MIC (Acinetobacter pittii [7]) [µg/mL] | MIC (Acinetobacter pittii [8]) [µg/mL] | MIC (Acinetobacter pittii [10]) [µg/mL] | MIC (Escherichia coli [11]) [µg/mL] | MIC (Escherichia coli [12]) [µg/mL] | MIC (Acinetobacter pittii [13]) [µg/mL] | MIC (Escherichia coli [14]) [µg/mL] | MIC (Acinetobacter pittii [15]) [µg/mL] | MIC (Acinetobacter pittii [17]) [µg/mL] | MIC (Acinetobacter pittii [18]) [µg/mL] | MIC (Acinetobacter pittii [19]) [µg/mL] | MIC (Acinetobacter pittii [20]) [µg/mL] | MIC (Acinetobacter pittii [22]) [µg/mL] | MIC (Acinetobacter pittii [24]) [µg/mL] | also measured
CO/N=C(\C(=O)N[C@@H]1C(=O)N2C(C(=O)O)=C(COC(N)=O)CS[C@H]12)c1ccco1 [CEFUROXIME] | 32 (≈ 75.4 µM) | 32 (≈ 75.4 µM) | 32 (≈ 75.4 µM) | 64 (≈ 151 µM) | 48 (≈ 113 µM) | 1.5 (≈ 3.53 µM) | 48 (≈ 113 µM) | 24 (≈ 56.6 µM) | 16 (≈ 37.7 µM) | 48 (≈ 113 µM) | 32 (≈ 75.4 µM) | 32 (≈ 75.4 µM) | 4 (≈ 9.43 µM) | 32 (≈ 75.4 µM) | 32 (≈ 75.4 µM) | 48 (≈ 113 µM) | 32 (≈ 75.4 µM) | 48 (≈ 113 µM) | 16 (≈ 37.7 µM) | 64 (≈ 151 µM) | MIC (Escherichia coli [9]): 48 µg/mL (≈ 113 µM); MIC (Escherichia coli [16]): 64 µg/mL (≈ 151 µM); MIC (Escherichia coli [21]): 96 µg/mL (≈ 226 µM); MIC (Escherichia coli [23]): 64 µg/mL (≈ 151 µM)
CC(C)(O/N=C(\C(=O)N[C@@H]1C(=O)N2C(C(=O)[O-])=C(C[n+]3ccccc3)CS[C@H]12)c1csc(N)n1)C(=O)O [CEFTAZIDIME] | 3 (≈ 5.49 µM) | 3 (≈ 5.49 µM) | 0.19 (≈ 0.348 µM) | 4 (≈ 7.32 µM) | 6 (≈ 11 µM) | 0.19 (≈ 0.348 µM) | 3 (≈ 5.49 µM) | 4 (≈ 7.32 µM) | 6 (≈ 11 µM) | 0.25 (≈ 0.457 µM) | 0.19 (≈ 0.348 µM) | 3 (≈ 5.49 µM) | 0.25 (≈ 0.457 µM) | 3 (≈ 5.49 µM) | 4 (≈ 7.32 µM) | 4 (≈ 7.32 µM) | 4 (≈ 7.32 µM) | 4 (≈ 7.32 µM) | 1.5 (≈ 2.74 µM) | 3 (≈ 5.49 µM) | MIC (Escherichia coli [9]): 0.5 µg/mL (≈ 0.915 µM); MIC (Escherichia coli [16]): 0.5 µg/mL (≈ 0.915 µM); MIC (Escherichia coli [21]): 0.75 µg/mL (≈ 1.37 µM); MIC (Escherichia coli [23]): 0.38 µg/mL (≈ 0.695 µM)
CCN1CCN(C(=O)N[C@@H](C(=O)N[C@@H]2C(=O)N3[C@@H]2SC(C)(C)[C@@H]3C(=O)O)c2ccccc2)C(=O)C1=O [PIPERACILLIN] | 16 (≈ 30.9 µM) | 16 (≈ 30.9 µM) | 4 (≈ 7.73 µM) | 24 (≈ 46.4 µM) | 24 (≈ 46.4 µM) | 0.38 (≈ 0.734 µM) | 16 (≈ 30.9 µM) | 16 (≈ 30.9 µM) | 12 (≈ 23.2 µM) | 3 (≈ 5.8 µM) | 3 (≈ 5.8 µM) | 12 (≈ 23.2 µM) | 4 (≈ 7.73 µM) | 12 (≈ 23.2 µM) | 32 (≈ 61.8 µM) | 24 (≈ 46.4 µM) | 16 (≈ 30.9 µM) | 24 (≈ 46.4 µM) | 12 (≈ 23.2 µM) | 24 (≈ 46.4 µM) | MIC (Escherichia coli [9]): 4 µg/mL (≈ 7.73 µM); MIC (Escherichia coli [16]): 4 µg/mL (≈ 7.73 µM); MIC (Escherichia coli [21]): 4 µg/mL (≈ 7.73 µM); MIC (Escherichia coli [23]): 4 µg/mL (≈ 7.73 µM)
ADC-14 protein (Acinetobacter genomosp. 3) (from UniProt Q0VTR6) | – | – | – | – | – | – | – | – | – | – | – | – | – | – | – | – | – | – | – | – | Km [25]: 0.02 µM; kcat [25]: 0.01 s⁻¹; Km [26]: 0.08 µM; kcat [26]: 0.004 s⁻¹; Km [27]: 6.73 µM; kcat [27]: 56.5 s⁻¹; Km [28]: 26.1 µM; kcat [28]: 0.01 s⁻¹; Km [29]: 0.02 µM; kcat [29]: 0.02 s⁻¹; Km [30]: 6.01 µM; kcat/Km [31]: 529000 M⁻¹ s⁻¹; kcat/Km [32]: 48200 M⁻¹ s⁻¹; kcat/Km [33]: 8.4e+06 M⁻¹ s⁻¹; kcat/Km [34]: 380 M⁻¹ s⁻¹; kcat/Km [35]: 941000 M⁻¹ s⁻¹
C[C@@H](O)[C@H]1C(=O)N2C(C(=O)O)=C(SCCNC=N)C[C@H]12 [IMIPENEM ANHYDROUS] | 0.25 (≈ 0.835 µM) | 0.19 (≈ 0.635 µM) | 0.12 (≈ 0.401 µM) | 0.19 (≈ 0.635 µM) | 0.38 (≈ 1.27 µM) | 0.125 (≈ 0.418 µM) | 0.19 (≈ 0.635 µM) | 0.19 (≈ 0.635 µM) | 0.38 (≈ 1.27 µM) | 0.19 (≈ 0.635 µM) | 0.19 (≈ 0.635 µM) | 0.12 (≈ 0.401 µM) | 0.19 (≈ 0.635 µM) | 0.25 (≈ 0.835 µM) | 0.19 (≈ 0.635 µM) | 1 (≈ 3.34 µM) | 0.25 (≈ 0.835 µM) | 0.75 (≈ 2.51 µM) | 0.19 (≈ 0.635 µM) | 0.25 (≈ 0.835 µM) | MIC (Escherichia coli [16]): 0.125 µg/mL (≈ 0.418 µM); MIC (Escherichia coli [21]): 0.023 µg/mL (≈ 0.0768 µM); MIC (Escherichia coli [23]): 0.125 µg/mL (≈ 0.418 µM)
Cc1onc(-c2ccccc2Cl)c1C(=O)N[C@@H]1C(=O)N2[C@@H]1SC(C)(C)[C@@H]2C(=O)O [CLOXACILLIN] | 2050 (≈ 4700 µM) | 2050 (≈ 4700 µM) | – | 1020 (≈ 2350 µM) | 512 (≈ 1170 µM) | – | 1880 (≈ 4300 µM) | 1020 (≈ 2350 µM) | 512 (≈ 1170 µM) | – | – | 2050 (≈ 4700 µM) | – | 1020 (≈ 2350 µM) | 2050 (≈ 4700 µM) | 1020 (≈ 2350 µM) | > 2050 | 1020 (≈ 2350 µM) | 512 (≈ 1170 µM) | 1020 (≈ 2350 µM) | –
